Measurements reported in PubChem BioAssay.
Results filed as inconclusive are left out. Active and inactive are the calls of the source.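 The calls were made as follows, unless noted: active = inhibition over a set limit, the all-compound mean plus 3 SD, in both replicate runs; inconclusive = over that limit in just one replicate run; inactive = at or under that limit in both runs.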

Columns and labels:
[1] = OD615 S. cerevisiae growth inhibition, permissive medium, pilot counter-assay, permissive growth control for S. cerevisiae lifespan shortening project (AID 705;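 active = growth inhibition above 25% in both replicates, a cutoff set 3 SD above the mean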); conditions: OD615, 24 h, at 10 µM, active compounds read high
How it was run: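 System: S. cerevisiae with engineered DeaD lifespan system. Medium: SC raffinose/galactose permissive medium. Doses: single compound dose of 10 µM, 0.25% DMSO final. Schedule: 24 h exposure, 30 °C. Measured by: OD615 turbidity read. Read-out: growth inhibition.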

[2] = Restrictive medium S. cerevisiae growth inhibition, OD615, pilot screen of yeast lifespan reduction project, restrictive growth control (AID 706;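 active = growth inhibition above a set limit, 3 SD over mean compound inhibition, in both replicates, cut at about 43% in these data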;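 also: modified DeaD lifespan yeast strain shifted to restrictive glucose medium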); conditions: OD615, 48 h, at 10 µM, active compounds read high
How it was run: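 Assay system – genetically modified Saccharomyces cerevisiae, DeaD replicative lifespan assay strain · Medium – CSMM-D glucose medium · Doses – 10 µM compound, 0.25% DMSO · Times – 4 h pre-incubation, 48 h exposure at 30 °C · Signal – optical density at 615 nm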

[3] = viability gain of MRP-1-high H69AR cells under doxorubicin, pilot screen, MRP-1 activator project, CellTiter-Glo, duplicate (AID 807;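 active = viability increase at or above a cutoff of the median across tested compounds plus 3 SD, cut at about 8.5% in these data, passing the limit was not always enough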;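 also: compound pretreatment 18-22 h then 72 h combined with doxorubicin; 0% = doxorubicin alone and 100% = vehicle without doxorubicin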); conditions: H69AR viability with doxorubicin, CellTiter-Glo luminescence; at 10 µM; active compounds read high
[4] = growth suppression of beta-catenin knockout HCT116, pilot screen, human colon tumor cells (AID 823;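 active = cell viability at or below a set limit in both duplicate runs, the limit being the all-compound median minus 4 SD, cut at about 23% in these data, passing the limit was not always enough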;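 also: 0% = wells killed by 20 µM Hyamine and 100% = untreated DMSO cell wells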); conditions: CellTiter-Glo, 60 h, at 10 µM, active compounds read low
[5] = growth suppression of PTEN-deleted HCT116, pilot screen, cell-based, HCT116 clonal line, CellTiter-Glo (AID 824;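 active = viability at or below 27.92% in each of two runs, the all-compound median minus 4 SD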;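 also: 0% = 20 µM Hyamine control and 100% = vehicle cell control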); conditions: 60 h, at 10 µM, active compounds read low
[6] = inhibitors of the yeast RAM network, pilot screen, dse1pr::URA3 reporter, 5-FOA selection (AID 869);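 also: 0% = DMSO wells with no growth and 100% = 10 µM 1-NA-PP1 with full growth; RAM network block rescues cells from 5-FOA so hits raise OD615 growth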; conditions: S. cerevisiae dse1pr::URA3 5-FOA growth, OD615, 2 d; at 10 µM; active compounds read high; strain carries analog-sensitive mutant Cbk1 kinase
[7] = RAM signaling pathway blockade in yeast – S. cerevisiae, Pdr1DBD-CYC8 efflux-inhibited sensitized strain, primary screen (AID 1298;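 active = RAM network inhibition above 8.4% in each of two replicates, 3 SD over the compound average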;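 also: 0% = DMSO untreated cells without growth and 100% = 10 µM 1-NA-PP1 full growth; higher means more yeast growth rescued from 5-FOA killing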); conditions: S. cerevisiae cbk1-as DSE1-URA3 strain, 5-FOA growth OD615, 2 d; at 50 µM; active compounds read high

O=C(COC(=O)C1CC(=O)N(C2CCCCC2)C1)c1ccc(F)cc1 (configuration not stated)
inactive: growth inhibition [1] -2.56% | growth inhibition [2] 0.43% | viability increase [3] -2.49% | viability [4] 108% | viability [5] 101% | inhibition [6] 0.95% | RAM network inhibition [7] 2.97%

Cc1cc(C)c(OCC(=O)Nc2cccc(NC(=O)c3ccco3)c2)c(Br)c1
inactive: growth inhibition [1] -3.62% | growth inhibition [2] 4.23% | viability increase [3] -3.03% | viability [4] 56.1% | viability [5] 60.8% | inhibition [6] 0.45% | RAM network inhibition [7] 3.46%

CCOc1ccccc1Oc1c(C)oc2cc(OC(=O)N3CCOCC3)ccc2c1=O
inactive: growth inhibition [1] -12.9% | growth inhibition [2] -3.33% | viability increase [3] -0.28% | viability [4] 103% | viability [5] 103% | inhibition [6] 2.8% | RAM network inhibition [7] 4.64%

CN(C)c1ccc(CN2CCCCCC2)cc1
inactive: growth inhibition [1] -3.95% | growth inhibition [2] -24.5% | viability increase [3] -2% | viability [4] 87% | viability [5] 88.1% | inhibition [6] 0.44% | RAM network inhibition [7] 0.1%

Cc1ccc(OCC(=O)NCc2ccccn2)c(Br)c1
inactive: growth inhibition [1] 2.21% | growth inhibition [2] -9.19% | viability increase [3] -1.45% | viability [4] 97.8% | viability [5] 95% | inhibition [6] 0.22% | RAM network inhibition [7] 0.01%

COc1cccc(-n2c(Cc3cc(=O)[nH]c(=O)[nH]3)nnc2SC(C)C)c1
inactive: growth inhibition [1] -12.3% | growth inhibition [2] 8.2% | viability increase [3] -0.34% | viability [4] 103% | viability [5] 100% | inhibition [6] 1.71% | RAM network inhibition [7] 3.35%

CCCC(=O)N=c1sc2cccc(F)c2n1C
inactive: growth inhibition [1] -9.43% | growth inhibition [2] -11.1% | viability increase [3] -2.75% | viability [4] 99% | viability [5] 93.2% | inhibition [6] 0.795% | RAM network inhibition [7] 5.05%

CN(C)c1nc(N)nc(-c2cccnc2)n1
inactive: growth inhibition [1] -0.465% | growth inhibition [2] 3.66% | viability increase [3] 0.55% | viability [4] 102% | viability [5] 103% | inhibition [6] 1.14% | RAM network inhibition [7] 5.69%

O=C1Nc2ccccc2C(O)(C(=O)NC2CC2)N1c1ccc(Cl)c(Cl)c1 (configuration not stated)
inactive: growth inhibition [1] -1.51% | growth inhibition [2] -1.06% | viability increase [3] -4.14% | viability [4] 92.5% | viability [5] 95% | inhibition [6] 1.22% | RAM network inhibition [7] 3.99%

O=C(Cn1cc2c(n1)CCCC2)NC1CCN(Cc2ccccc2)CC1
inactive: growth inhibition [1] 2.67% | growth inhibition [2] 5.09% | viability increase [3] -1.67% | viability [4] 87% | viability [5] 87% | inhibition [6] 0.965% | RAM network inhibition [7] -0.16%

COc1cccc(C(c2sc3ncnn3c2O)N2CCN(C(=O)c3ccco3)CC2)c1 (configuration not stated)
inactive: growth inhibition [1] -11.1% | growth inhibition [2] -5.93% | viability increase [3] 0.76% | viability [4] 104% | viability [5] 101% | inhibition [6] 0.91% | RAM network inhibition [7] 2.1%

COC(=O)/C=C/S(=O)(=O)c1ccc(NC(C)=O)cc1
inactive: growth inhibition [1] -15.3% | growth inhibition [2] 0.685% | viability increase [3] -8.44% | viability [4] 88.3% | viability [5] 85.4% | inhibition [6] 0.565% | RAM network inhibition [7] 7.25%

CCc1ccc(-n2c(O)cnc2Nc2nc(C)cc(C)n2)cc1
inactive: growth inhibition [1] -7.38% | growth inhibition [2] -12.2% | viability increase [3] 1.61% | viability [4] 103% | viability [5] 103% | inhibition [6] 0.325% | RAM network inhibition [7] 3.23%

O=C(NC1CCCCCC1)C1CCCN1S(=O)(=O)c1cccc2cccnc12 (configuration not stated)
inactive: growth inhibition [1] -10.1% | growth inhibition [2] -8% | viability increase [3] -0.87% | viability [4] 90.9% | viability [5] 92.1% | inhibition [6] 0.69% | RAM network inhibition [7] 3.74%

CC(=O)Nc1ccc(S(=O)(=O)N2CCN(c3cc(C)ccc3C)CC2)cc1
inactive: growth inhibition [1] -14.3% | growth inhibition [2] -36% | viability increase [3] -0.32% | viability [4] 85.7% | viability [5] 79.3% | inhibition [6] 3.58% | RAM network inhibition [7] 0.1%

Cc1cc(C)c2c(=O)n(CC(=O)N3CCC(N4CCCCC4)CC3)sc2n1
active: viability [4] 2.7% | viability [5] 16.2%
inactive: growth inhibition [1] 4.7% | growth inhibition [2] 9.28% | viability increase [3] -7.14% | inhibition [6] 2.08% | RAM network inhibition [7] 0.2%

O=C1C(=C(O)c2ccccc2)C(=O)c2ccccc21
inactive: growth inhibition [1] -20.4% | growth inhibition [2] 2.15% | viability increase [3] -3.04% | viability [4] 107% | viability [5] 103% | inhibition [6] -0.26% | RAM network inhibition [7] -1.88%

CCOC(=O)CC1C(=O)NCCN1Cc1cccc(OC)c1 (configuration not stated)
inactive: growth inhibition [1] -12.5% | growth inhibition [2] -6.96% | viability increase [3] 0.71% | viability [4] 100% | viability [5] 108% | inhibition [6] 0.17% | RAM network inhibition [7] 1.79%

Cc1cc(C)nc(NS(=O)(=O)c2ccc(Br)s2)c1
inactive: growth inhibition [1] -1.63% | growth inhibition [2] -7.46% | viability increase [3] -0.89% | viability [4] 95.9% | viability [5] 93.5% | inhibition [6] 0.28% | RAM network inhibition [7] 9.36%

O=C(c1ccc(CS(=O)(=O)c2c(Cl)cccc2Cl)o1)N1CCCC1
inactive: growth inhibition [1] -1.83% | growth inhibition [2] -21% | viability increase [3] -1.96% | viability [4] 103% | viability [5] 93.2% | inhibition [6] 2.21% | RAM network inhibition [7] -0.84%

CC1(C)Cc2c(sc3c2c(=N)n(Cc2ccco2)c(=O)n3Cc2ccc(Cl)cc2)CO1
inactive: growth inhibition [1] -1.16% | growth inhibition [2] 6.14% | viability increase [3] -4.55% | viability [4] 79.9% | viability [5] 70.6% | inhibition [6] 1.69% | RAM network inhibition [7] 4.49%

Cn1c(=NC(=O)c2ccco2)sc2cccc(F)c21
inactive: growth inhibition [1] -12.6% | growth inhibition [2] -1.11% | viability increase [3] -7.04% | viability [4] 80.9% | viability [5] 78.4% | inhibition [6] 2.1% | RAM network inhibition [7] 6.79%

O=C(O)c1cccc(-n2cnnn2)c1
inactive: growth inhibition [1] 1.37% | growth inhibition [2] 1.52% | viability increase [3] 0.82% | viability [4] 104% | viability [5] 101% | inhibition [6] 1.06% | RAM network inhibition [7] 4.03%

Cc1nnc(Sc2nc3c(c(=O)[nH]c(=O)n3C)n2Cc2ccccc2Cl)s1
inactive: growth inhibition [1] -9.12% | growth inhibition [2] -9.02% | viability increase [3] -2.89% | viability [4] 96.8% | viability [5] 90.5% | inhibition [6] 1.07% | RAM network inhibition [7] 2.84%

COC(=O)COC(=O)c1ccc(O)cc1
inactive: growth inhibition [1] 7.13% | growth inhibition [2] 4.2% | viability increase [3] -0.65% | viability [4] 99.5% | viability [5] 102% | inhibition [6] 2.5% | RAM network inhibition [7] 2.15%

O=C(CSc1ccc2nnc(-c3cccnc3)n2n1)N1CCc2ccccc21
inactive: growth inhibition [1] -5.28% | growth inhibition [2] 4.37% | viability increase [3] -3.19% | viability [4] 103% | viability [5] 94.1% | inhibition [6] 0.845% | RAM network inhibition [7] 4.57%

COc1ccc(N2Cc3cccc(C(=O)O)c3C2=O)cc1
inactive: growth inhibition [1] -17.1% | growth inhibition [2] -1.34% | viability increase [3] -0.59% | viability [4] 104% | viability [5] 101% | inhibition [6] 1.5% | RAM network inhibition [7] 0.58%

CN1CCc2c(sc3c2C(=O)NC(c2ccc(-c4cccc(Cl)c4)o2)N3)C1 (configuration not stated)
inactive: growth inhibition [1] 5% | growth inhibition [2] 3.19% | viability increase [3] -1.49% | viability [4] 97.6% | viability [5] 87.7% | inhibition [6] 1.89% | RAM network inhibition [7] 2.2%

Cc1cc(C)cc(N(CC(=O)NCC2CCCO2)S(=O)(=O)c2c(C)noc2C)c1 (configuration not stated)
inactive: growth inhibition [1] -12.5% | growth inhibition [2] -8.86% | viability increase [3] -1.25% | viability [4] 102% | viability [5] 90.5% | inhibition [6] 2.89% | RAM network inhibition [7] 1.84%

CC(=O)c1c(C)nc2ccc(Br)cc2c1C(=O)O
inactive: growth inhibition [1] -10.2% | growth inhibition [2] 8.3% | viability increase [3] -1.9% | viability [4] 98.2% | viability [5] 97.4% | inhibition [6] 1.79% | RAM network inhibition [7] 1.15%

Nc1nc(NC(=O)c2ccco2)nn1-c1ccccc1
inactive: growth inhibition [1] -11.7% | growth inhibition [2] 1.96% | viability increase [3] -2.61% | viability [4] 93.8% | viability [5] 98.6% | inhibition [6] -0.025% | RAM network inhibition [7] 5.17%

CCn1c(=O)cc(OCC(=O)N2CCc3ccccc32)c2ccccc21
inactive: growth inhibition [1] -19% | growth inhibition [2] -15.4% | viability increase [3] -3.92% | viability [4] 96.1% | viability [5] 89.9% | inhibition [6] 2.09% | RAM network inhibition [7] 3.25%

O=C(CC1NC(=O)NC1=O)NC1(C(=O)NC2CCCCC2)CCCCC1 (configuration not stated)
inactive: growth inhibition [1] -9.09% | growth inhibition [2] 5.08% | viability increase [3] 0.88% | viability [4] 99.3% | viability [5] 102% | inhibition [6] 1.18% | RAM network inhibition [7] -0.62%

O=C(NCc1cccnc1)NC1(C(F)(F)F)Oc2ccc(Cl)cc2O1 (configuration not stated)
inactive: growth inhibition [1] -2.96% | growth inhibition [2] -8.97% | viability increase [3] -6.19% | viability [4] 52.6% | viability [5] 58.7% | inhibition [6] 0.4% | RAM network inhibition [7] 0.63%

COc1ccccc1NC1C=CS(=O)(=O)C1 (configuration not stated)
inactive: growth inhibition [1] -1.03% | growth inhibition [2] 0.12% | viability increase [3] -2.42% | viability [4] 99.5% | viability [5] 94.4% | inhibition [6] 0.335% | RAM network inhibition [7] 4.65%

CCOC(=O)C1CCN(S(=O)(=O)c2ccc3c4c(cccc24)C(=O)N3)CC1
inactive: growth inhibition [1] -4.42% | growth inhibition [2] -7.67% | viability increase [3] -3.39% | viability [4] 96.5% | viability [5] 85.7% | inhibition [6] 1.76% | RAM network inhibition [7] 2.83%
